A selection: hits, their analogues and other compounds. The true share with any hit is near 3.1%.
HIV Env fusion = inhibitors of HIV-1 Env-driven cell-cell fusion, primary screen, HeLa-JRFL effector, CEM21 target cells, luciferase. inhibition, % at 12.3 µM. 360,000 tested, 1.1% active. AID 651610, 2012;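 active means mean replicate inhibition score of at least 50 and every replicate individually at or above 50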
EWS-Fli inh = EWS/Fli-driven NR0B1 reporter inhibitors, primary screen, A673 cells, NR0B1 luciferase, luminescence, MLPCN library. inhibition, % at 12.6 µM. 350,000 tested, 0.67% active. viability-normalised;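 active means mean inhibition of at least 50% after viability correction, with every replicate also passing that limit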;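 further: firefly luciferase signal divided by Alamar Blue viability fluorescence both relative to DMSO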
FN deposition inh = inhibitors of fibronectin matrix deposition, primary screen, AH1F cells, Alexa488-fibronectin fluorescence, plate reader. AID 743247, 2014. AH1F fibroblasts, overnight. 350,000 tested, 0.086% active. inhibition, % at 12.6 µM;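 active means mean inhibition across replicates of 30% or more, regardless of how many single replicates reach that level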
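test system = AH1F fibroblasts assembling fluorescent fibronectin matrix | quantity = 10000 AH1F cells per well | buffer or medium = DMEM plus 2% serum, read in PBS | doses = single dose, pinned | incubation = 1 h cell attachment, overnight exposure to compound and label | detection = fluorescence at 485 nm excitation, 525 nm emission | read-out basis = inhibition from reduced deposited-fibronectin fluorescence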
PAX8 reporter = inhibitors of PAX8-driven TPO luciferase reporter, primary screen, RMG-I cells, single concentration; 360,000 tested, 1.2% active; SteadyGlo, 24 h; inhibition, % at 12.6 µM; AID 652154, 2013;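 active means mean replicate inhibition at least 60% with every replicate also reaching 60%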;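 further: luciferase light reporting Pax8 driven TPO promoter activity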
PGC1a acetyl inh = inhibitors of PGC1a acetylation signal, primary screen, cell-based, U2OS, AlphaScreen, inhibitor mode; 350,000 tested, 0.17% active; inhibition, % at 15.6 µM; AID 651687, 2012; AlphaScreen anti-acetyl-lysine; with virally co-expressed GCN5 acetyltransferase;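 active means every replicate shows inhibition of at least 40%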
FGF22 binding = binders of human FGF22 protein, primary screen, FGF22 synaptogenesis inhibitor project, biophysical, thermal shift, single point; recombinant FGF22 thermal shift, SYPRO orange fluorescence; percent of sucrose octasulfate shift, DMSO zero; activity (Tm shift, normalised), % at 9.99 µM; 340,000 tested, 1.5% active; AID 651658, 2012;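 active means mean Tm shift, scaled 0 neutral to 100 positive control, at about 1.3% or above, every replicate too, limit read from the data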
Target sequence (Q9HCT0 whole entry, looked up): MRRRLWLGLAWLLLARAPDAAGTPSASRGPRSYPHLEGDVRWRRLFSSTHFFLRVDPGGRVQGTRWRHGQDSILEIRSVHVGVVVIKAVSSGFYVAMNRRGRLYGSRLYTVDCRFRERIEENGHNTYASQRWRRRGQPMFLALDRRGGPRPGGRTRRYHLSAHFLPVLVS
Numbers stand for hits; i = inactive; nt = not tested or not shown.

SMILES | HIV Env fusion | EWS-Fli inh | FN deposition inh | PAX8 reporter | PGC1a acetyl inh | FGF22 binding
CO[C@@H]1CN(C)C(=O)c2cc(NC(=O)c3ccc(Oc4ccccc4)cc3)ccc2OC[C@H](C)NC[C@H]1C | i | 69 | i | i | i | i
C[C@H](CO)N1C[C@H](C)[C@@H](CN(C)Cc2ccc3c(c2)OCO3)OCCCC[C@H](C)Oc2ccc(NC(=O)c3ccncc3)cc2C1=O | i | i | i | i | i | i
COc1ccc(C#Cc2ccc3c(c2)O[C@@H](CN(C)C(=O)c2ccccn2)[C@H](C)CN([C@@H](C)CO)S3(=O)=O)cc1 | i | i | nt | 65 | i | i
CCc1cccc2c(C(=O)C(F)(F)F)cn(CC(=O)N3CCOCC3)c12 | i | i | i | i | nt | 43
Nc1c(C(=O)Nc2ccc(Cl)c(C(=O)O)c2)sc2nc3c(cc12)CCCC3 | i | nt | nt | i | i | i
CCOc1ccc(NC(=O)CCc2c(C)noc2C)cc1OC | nt | i | i | i | i | i
CC(C)CC#Cc1cnc2c(c1)C(=O)N([C@H](C)CO)C[C@H](C)[C@H](CN(C)C(=O)CN1CCOCC1)O2 | i | i | i | nt | i | i
C[C@@H]1CN([C@@H](C)CO)C(=O)Cc2cc(NS(=O)(=O)c3ccc(F)cc3)ccc2O[C@H]1CN(C)S(=O)(=O)c1cn(C)cn1 | i | i | nt | i | i | i
CCCOc1ccc(-c2cn3ccccc3n2)cc1 | i | i | i | i | nt | 43
Cc1ccc(-n2cc(-c3ccccc3)c3c(N4CCN(C)CC4)ncnc32)cc1 | i | i | i | i | i | i
CC(C)Nc1ncnc2ccc(Br)cc12 | 55.1 | i | i | i | nt | i
CCCNC(=O)[C@H]1[C@H](CO)[C@H]2Cn3c(ccc(C4=CCCC4)c3=O)[C@@H]1N2Cc1ccncc1 | nt | i | nt | i | i | i
COc1ccc(-c2csc(Nc3ccc(C)cn3)n2)cc1 | i | i | i | i | i | 61
COCCn1c(C)cc(C2=NNC(=Nc3ccc(Cl)cc3Cl)SC2)c1C | i | nt | nt | nt | i | nt
CC(C)NC(=O)Nc1ccc2c(c1)C(=O)N([C@H](C)CO)C[C@H](C)[C@@H](CN(C)C(=O)Nc1cccc3ccccc13)O2 | i | nt | nt | i | i | i
COc1ccc(CC(=O)NCc2ccc(-n3cccc3)cc2)cc1OC | i | 60 | i | i | i | i
Cn1c(SCC(=O)N2CCCC2=O)nnc1-c1ccccc1F | i | i | i | i | i | 43
COc1cc(NC2c3ncccc3C(=O)N2Cc2ccco2)cc(OC)c1 (centres undefined) | 60.0 | nt | nt | nt | i | nt
C[C@H](CO)N1C[C@H](C)[C@H](CN(C)C)Oc2cc(C#CCN(C)C)ccc2S1(=O)=O | i | i | i | nt | i | i
Cc1ccc(S(=O)(=O)N(C)C[C@H]2OCCCC[C@@H](C)Oc3ccc(NS(=O)(=O)c4cn(C)cn4)cc3C(=O)N([C@H](C)CO)C[C@H]2C)cc1 | i | i | i | i | i | i
O=C(NCC(F)(F)F)[C@@H]1[C@@H](CO)[C@@H]2Cn3c(cccc3=O)[C@H]1N2CC1CC1 | nt | i | nt | nt | nt | i
COC(=O)c1cn(NC(=O)C2CCC(C)CC2)c(=O)c2ccccc12 (centres undefined) | i | nt | i | i | i | nt
Cc1ccc(S(=O)(=O)Nc2ccc3c(c2)C(=O)N([C@H](C)CO)C[C@@H](C)[C@H](CN(C)S(=O)(=O)c2ccc(C)cc2)O3)cc1 | i | i | nt | i | i | i
COc1ccc2c3c(n(C)c2c1)[C@H](CO)N(Cc1cc(F)ccc1F)CC31CN(C(C)=O)C1 | nt | i | nt | i | i | i
Cn1nnnc1Sc1ncnc2scc(-c3ccccc3Br)c12 | i | i | i | 83 | i | i
COc1ccc(N=C2SCC(c3ccc(C)cc3)=NN2CCO)cc1 | i | i | i | i | 78 | i
Cc1ccc(C)c(N2CCN(CC(=O)Nc3ccc([N+](=O)[O-])cc3C(=O)Nc3ccccc3F)CC2)c1 | nt | nt | nt | nt | i | nt
CC(C)NC(=O)N(C)C[C@H]1OCCCC[C@@H](C)Oc2ccc(NC(=O)Nc3ccc(F)cc3)cc2C(=O)N([C@@H](C)CO)C[C@H]1C | i | i | nt | i | i | i
